High-throughput results: PubChem, several laboratories
JNK3 inh: blocks human JNK3 kinase activity. purified JNK3 kinase activity, HTS. inhibition, % at 8 µM. 0.61% of 60,000 active; in the data active = inhibition above about 17%;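 note: 0% = DMSO and 100% = reference inhibitor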
SF1 activator: activators of human nuclear receptor SF-1; CHO-K1 Gal4-SF-1 LBD luciferase reporter; % increase over DMSO SF-1-specific signal; activation, % at 10 µM; 1.9% of 65,000 active; AID 522;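 active = activation above the mean activation of all tested compounds plus 3 SD, cut at about 50% in these data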
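Assay system – CHO-K1 cells with Gal4–hSF-1 LBD chimera plus Gal4-driven luciferase · Quantity – 4,000 cells per well · Times – compound added 1 h post-seeding, 20 h exposure at 37 °C, 5% CO2 · Measured by – luciferase light emission · Benchmarks – DMSO and mock-transfected background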
DUSP1 inh: inhibitors of human MKP-1 phosphatase; recombinant MKP-1, OMFP hydrolysis fluorescence; inhibition, %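 (compounds tested at a single concentration somewhere between 10 and 100 µM)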; 0.15% of 65,000 active; AID 374;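 active = inhibition above about 50%, limit read from the data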;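 note: 0% = DMSO max control wells and 100% = wells with enzyme stopped by NaOH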
Hsp90 block: displaces geldanamycin probe from tumor Hsp90; NCI-N417 lysate Hsp90, Cy3B-geldanamycin FP displacement; P07900; inhibition, % at 30 µM; AID 429; 0.35% of 64,000 active;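 active = inhibition above 50%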;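 note: 0% = tracer plus lysate wells and 100% = tracer alone without lysate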
Cdc25B block: inhibitors of human Cdc25B phosphatase; P30305; recombinant Cdc25B, OMFP fluorescence Ex485/Em525; inhibition, %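 (compounds tested at 10 µM final in the well)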; 0.1% of 65,000 active; AID 368; in the data active = inhibition above about 50%
RORa activator: activates the human nuclear receptor RORA. P35398. CHO-K1 Gal4-RORA LBD luciferase reporter, luminescence; percent increase over mock-subtracted basal signal. activation, % at 10 µM. 1.5% of 65,000 active;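 active = activation above the mean of all tested compounds plus 3 SD, cut at about 49% in these data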;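 note: 0% = DMSO-treated RORA cells and 100% = added signal equal to DMSO minus mock-transfected cells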
Target sequence (P35398 whole entry, looked up, the tested form may be a part): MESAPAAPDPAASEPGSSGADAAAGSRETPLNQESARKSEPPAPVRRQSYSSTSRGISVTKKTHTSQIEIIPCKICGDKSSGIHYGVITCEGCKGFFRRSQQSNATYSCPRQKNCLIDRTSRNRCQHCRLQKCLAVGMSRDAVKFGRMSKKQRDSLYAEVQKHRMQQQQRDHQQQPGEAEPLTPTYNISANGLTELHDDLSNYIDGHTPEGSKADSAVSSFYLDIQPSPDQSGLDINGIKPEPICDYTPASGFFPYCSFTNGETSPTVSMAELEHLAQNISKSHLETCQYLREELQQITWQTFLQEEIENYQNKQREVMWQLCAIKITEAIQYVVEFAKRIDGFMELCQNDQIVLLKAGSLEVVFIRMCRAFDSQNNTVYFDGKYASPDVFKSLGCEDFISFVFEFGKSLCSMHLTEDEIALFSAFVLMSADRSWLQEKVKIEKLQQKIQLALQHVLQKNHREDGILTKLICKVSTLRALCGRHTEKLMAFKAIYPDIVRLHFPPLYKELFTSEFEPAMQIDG
Starred values were filed as active, the others as inactive; / = not tested or not shown. A selection: hits, their analogues and other compounds. The true share with any hit is near 3.4%.

SMILES	JNK3 inh	SF1 activator	DUSP1 inh	Hsp90 block	Cdc25B block	RORa activator
CC(=O)c1c(C)[nH]c(C(=O)OCn2nnc3ccccc3c2=O)c1C	18*	3	21	-1	-6	-15
O=C1CC(c2cccs2)Sc2nc3ccccc3n21 (configuration not stated)	2	80*	3	0	-11	23
CCOC(=O)C1(C(F)(F)F)N=C(c2cccnc2)OC(N2CCOCC2)=N1 (configuration not stated)	3	-7	4	-1	14	9
Cc1csc(NC(=O)c2sc3nc(-c4cccs4)ccc3c2N)n1	4	50*	29	-3	2	38
CC(=O)c1c(C)nc(-c2ccc(Cl)cc2)nc1N=CN(C)C	1	76*	7	-1	-11	68*
COc1cccc(NS(=O)(=O)c2nc3nc(C)cc(C)n3n2)c1	4	4	-2	-5	-12	-6
Cc1noc(C)c1CSc1ccccc1C(=O)Nc1nccs1	-2	-6	13	-1	-3	0
CC(=O)Nc1ccc(S(=O)(=O)N2CCC(n3cnc4cc(F)ccc43)CC2)cc1	23*	-3	13	-2	12	-25
CCCc1ccc(OCc2nc(-c3ccc(NC(=O)c4ccco4)cc3)no2)cc1	1	50*	4	-7	-9	44
CCN1CCN(S(=O)(=O)c2ccc(S(=O)(=O)N(CC)Cc3ccccc3)cc2)CC1	3	-6	0	3	-13	-10
COc1ccc(-n2c(SCCC(=O)O)nnc2-c2ccncc2)cc1	0	14	5	-4	-9	-7
O=C1COc2ccc(OCc3ccc(F)cc3)cc21	-3	8	20	-6	2	78*
CCCCC(=O)Nc1ncc(Br)s1	28*	6	-5	-2	-12	-24
CCOc1ccc2nc(NC(=O)c3cnccn3)sc2c1	1	19	11	-1	-6	86*
CCOC(=O)N1CCC(Nc2ncnc3c2cnn3-c2ccccc2)CC1	-2	15	0	1	-4	1
Cc1ccc2c(C)nc(NC3=NCN(Cc4ccccc4)CN3)nc2c1	40*	-5	16	1	-6	3
Cc1c(C(=O)N2CCOCC2)sc2nc(-c3ccccc3)cn12	0	82*	18	0	-26	58*
O=C(Nc1ccc(-c2cn3ccsc3n2)cc1)C1CCCC1	0	58*	8	-1	4	30
CC(=O)Nc1ccc(-c2cn3ccsc3n2)cc1	7	33	-4	-8	-2	40
Cc1cc(C(=O)COC(=O)c2n[nH]c3ccccc23)c(C)n1C	6	11	18	-6	-3	8
COc1cccc(C(=O)Nc2cnc(NC(=O)c3ccco3)cc2C)c1	/	16	-3	-2	-5	14
COc1cccc(NC(=O)c2nnn(CCc3ccccc3)c2N)c1	6	84*	3	-3	2	53*
O=C1C(c2ccncc2)=C(O)c2ccccc21	56*	8	12	-4	-18	8
COC(=O)c1ccc(Cn2c(O)c(N=O)c3ccccc32)o1	20*	8	-15	-6	-30	-19
O=C(CCCC(=O)N(CC(=O)NC1CCCC1)Cc1ccccc1)Nc1ccccn1	1	-5	4	-9	-19	18
SMILES	JNK3 inh	SF1 activator	DUSP1 inh	Hsp90 block	Cdc25B block	RORa activator
CCOC(=O)c1n[nH]c2ccccc12	38*	14	-26	-4	-6	-1
COc1cccc(C(=O)Nc2ccc(-c3nnc(-c4ccco4)o3)cc2)c1	-6	11	7	-5	11	37
CCCCCCc1ccc(-c2ncc(N)cn2)cc1	-1	59*	15	-2	-12	50*
Fc1ccc(CN(C2=NCCN2)c2c(Cl)cccc2Cl)cc1	/	/	/	-3	/	/
Nc1nc2c(ncn2COC(CO)CO)c(=O)[nH]1	/	/	/	-2	/	/
Cn1c(SCC(=O)c2ccccc2)nnc1-c1cnccn1	1	61*	14	-3	8	30
Cc1cc(C(=O)CSc2nnnn2C)c(C)n1-c1ccc2c(c1)OCCO2	-6	54*	29	-5	4	36
